# In ChEMBL document CHEMBL4229483, “Synthesis and evaluation of an orally available "Y"-shaped biaryl peroxisome proliferator-activated receptor δ agonist” (Bioorg Med Chem, 2018):
# pEC50, pIC50: −log10 of the molar value.
# Assays:
# [1] = target: T1, Peroxisome proliferator-activated receptor alpha (Homo sapiens, UniProt Q07869); test: Transactivation of human PPARalpha expressed in monkey CV-1 cells coexpressing TK-PPRE-Luc after 24 hrs by luciferase reporter gene assay; assay type: cell-based
# T1 sequence (Q07869 whole entry): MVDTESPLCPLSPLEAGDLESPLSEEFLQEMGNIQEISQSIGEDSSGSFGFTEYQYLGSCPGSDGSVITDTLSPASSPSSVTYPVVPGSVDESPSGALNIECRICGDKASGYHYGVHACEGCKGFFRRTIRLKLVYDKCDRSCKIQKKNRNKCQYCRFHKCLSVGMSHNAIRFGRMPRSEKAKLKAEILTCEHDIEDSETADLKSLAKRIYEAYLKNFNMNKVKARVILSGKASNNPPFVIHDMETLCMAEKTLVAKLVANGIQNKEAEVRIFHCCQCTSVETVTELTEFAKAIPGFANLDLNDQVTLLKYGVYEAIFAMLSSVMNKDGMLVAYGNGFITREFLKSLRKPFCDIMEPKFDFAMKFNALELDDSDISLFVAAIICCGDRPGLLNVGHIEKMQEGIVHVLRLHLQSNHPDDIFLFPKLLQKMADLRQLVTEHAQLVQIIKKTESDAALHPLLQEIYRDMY
# [2] = target: T2, Peroxisome proliferator-activated receptor gamma (Homo sapiens, UniProt P37231); test: Transactivation of human PPARgamma expressed in monkey CV-1 cells coexpressing TK-PPRE-Luc after 24 hrs by luciferase reporter gene assay; assay type: cell-based
# T2 sequence (P37231 whole entry): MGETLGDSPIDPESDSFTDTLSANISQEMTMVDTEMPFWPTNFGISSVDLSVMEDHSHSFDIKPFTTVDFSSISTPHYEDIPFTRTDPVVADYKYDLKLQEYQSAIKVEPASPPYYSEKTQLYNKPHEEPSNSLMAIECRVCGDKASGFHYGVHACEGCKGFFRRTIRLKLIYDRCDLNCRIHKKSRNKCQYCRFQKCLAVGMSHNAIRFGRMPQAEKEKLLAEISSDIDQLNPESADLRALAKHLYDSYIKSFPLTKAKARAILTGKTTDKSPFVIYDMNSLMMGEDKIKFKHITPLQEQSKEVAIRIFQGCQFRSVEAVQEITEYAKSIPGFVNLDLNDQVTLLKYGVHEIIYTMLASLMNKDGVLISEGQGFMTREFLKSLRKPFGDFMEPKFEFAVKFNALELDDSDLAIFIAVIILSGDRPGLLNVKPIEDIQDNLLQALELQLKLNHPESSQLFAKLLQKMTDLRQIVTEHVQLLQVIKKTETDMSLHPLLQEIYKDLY
# [3] = target: T3, Peroxisome proliferator-activated receptor delta (Homo sapiens, UniProt Q03181); test: Transactivation of human PPARdelta expressed in monkey CV-1 cells coexpressing TK-PPRE-Luc after 24 hrs by luciferase reporter gene assay; assay type: cell-based
# T3 sequence (Q03181 whole entry): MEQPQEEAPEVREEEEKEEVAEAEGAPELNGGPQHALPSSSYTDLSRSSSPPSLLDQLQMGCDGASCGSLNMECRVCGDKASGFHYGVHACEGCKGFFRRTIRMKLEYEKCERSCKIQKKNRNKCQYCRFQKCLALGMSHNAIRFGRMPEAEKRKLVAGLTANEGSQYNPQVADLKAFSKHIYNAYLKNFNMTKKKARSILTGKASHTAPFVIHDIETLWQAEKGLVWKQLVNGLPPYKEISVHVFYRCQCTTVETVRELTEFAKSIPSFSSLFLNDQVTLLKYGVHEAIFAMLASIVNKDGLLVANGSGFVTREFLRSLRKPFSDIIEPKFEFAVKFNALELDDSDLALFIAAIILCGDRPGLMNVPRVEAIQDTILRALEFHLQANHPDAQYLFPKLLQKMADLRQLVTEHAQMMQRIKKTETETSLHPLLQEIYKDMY
# How it was run: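 Agonist activity tested in transiently transfected CV-1 cells by reporter assay. EC50 is the molar concentration giving 50% of the maximal reporter activity.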
# [4] = Metabolic stability in mouse liver microsomes assessed as parent compound remaining at 1 uM after 30 mins in presence of NADPH by LC-MS/MS analysis; assay type: ADME, microsome; details: read-out: Stability
# How it was run: (§1)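 Compound incubated with liver microsomes for 30 min. Percentage of parent remaining quantified by LC-MS/MS. Means of duplicate determinations.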
# CYP2C9 = CYP2C9 (Homo sapiens, UniProt P11712); test: Inhibition of tolbutamide 4-hydroxylase activity of CYP2C9 in human liver microsomes at 10 uM preincubated for 5 mins followed by NADPH addition measured after 15 mins by LC-MS/MS analysis; assay type: ADME; details: probe tolbutamide (4-hydroxylation)
# Sequence of CYP2C9 (P11712 whole entry): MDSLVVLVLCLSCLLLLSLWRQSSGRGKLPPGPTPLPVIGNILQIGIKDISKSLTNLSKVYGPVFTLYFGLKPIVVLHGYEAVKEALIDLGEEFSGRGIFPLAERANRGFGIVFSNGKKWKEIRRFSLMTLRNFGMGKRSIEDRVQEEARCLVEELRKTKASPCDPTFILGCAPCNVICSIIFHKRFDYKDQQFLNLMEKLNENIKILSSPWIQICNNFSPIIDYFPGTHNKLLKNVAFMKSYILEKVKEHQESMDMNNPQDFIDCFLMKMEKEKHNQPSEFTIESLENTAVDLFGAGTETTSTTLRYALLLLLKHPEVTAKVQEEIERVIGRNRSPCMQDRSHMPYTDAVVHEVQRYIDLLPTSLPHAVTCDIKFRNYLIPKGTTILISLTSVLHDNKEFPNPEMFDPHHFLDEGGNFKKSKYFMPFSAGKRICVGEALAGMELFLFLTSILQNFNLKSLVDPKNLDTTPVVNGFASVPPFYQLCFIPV
# How it was run: (§2)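 Compound incubated with liver microsomes and isotype-specific CYP substrates for 15 min. Activity expressed as percent inhibition relative to incubation without compound. Values are means of duplicates.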
# CYP2D6 = CYP2D6 (Homo sapiens, UniProt P10635); test: Inhibition of dextromethorphan O-demethylase activity of CYP2D6 in human liver microsomes at 10 uM preincubated for 5 mins followed by NADPH addition measured after 15 mins by LC-MS/MS analysis; assay type: ADME; details: probe dextromethorphan (O-demethylation); how it was run: as §2
# Sequence of CYP2D6 (P10635 whole entry): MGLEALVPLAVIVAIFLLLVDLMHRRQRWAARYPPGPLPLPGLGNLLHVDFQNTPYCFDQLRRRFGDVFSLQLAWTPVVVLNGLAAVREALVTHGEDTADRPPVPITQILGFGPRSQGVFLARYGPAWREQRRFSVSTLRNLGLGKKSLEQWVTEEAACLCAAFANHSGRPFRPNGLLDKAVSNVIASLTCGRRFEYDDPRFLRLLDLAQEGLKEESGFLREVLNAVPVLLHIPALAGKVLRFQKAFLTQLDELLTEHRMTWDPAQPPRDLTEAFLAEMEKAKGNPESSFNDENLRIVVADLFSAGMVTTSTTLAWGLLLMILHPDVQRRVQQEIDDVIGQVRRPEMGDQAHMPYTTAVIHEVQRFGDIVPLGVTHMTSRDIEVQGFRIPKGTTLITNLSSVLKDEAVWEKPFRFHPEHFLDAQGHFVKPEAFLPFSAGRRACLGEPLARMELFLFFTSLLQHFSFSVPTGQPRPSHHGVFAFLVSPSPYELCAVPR
# [5] = Tmax in Sprague-Dawley rat at 10 mg/kg, po by LC-MS/MS analysis; assay type: ADME, organism-based; details: in vivo
# How it was run: (§3)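 Formulation: ethanol 10%, DMSO 10%, Cremophor EL 10%, […], PEG400 30%. PK parameters taken from composite mean plasma concentration–time profiles, given as mean ± SD.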
# [6] = Cmax in Sprague-Dawley rat at 10 mg/kg, po by LC-MS/MS analysis; assay type: ADME, organism-based; design: dose 10 mg/kg, route oral; details: in vivo; how it was run: as §3
# [7] = Metabolic stability in rat liver microsomes assessed as parent compound remaining at 1 uM after 30 mins in presence of NADPH by LC-MS/MS analysis; assay type: ADME, microsome; details: read-out: Stability; how it was run: as §1
# [8] = Half life in Sprague-Dawley rat at 1 mg/kg, iv by LC-MS/MS analysis; assay type: ADME, organism-based; details: in vivo
# How it was run: (§4)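 Rats (n = 4) given 1 mg/kg iv. Vehicle: ethanol 10%, DMSO 10%, Cremophor EL 10%, water 50%, PEG400 30%. Parameters calculated from composite mean plasma concentration–time data, reported as mean ± SD.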
# CYP1A2 = target: T4, CYP1A2 (Homo sapiens, UniProt P05177); test: Inhibition of phenacetin O-deethylase activity of CYP1A2 in human liver microsomes at 10 uM preincubated for 5 mins followed by NADPH addition measured after 15 mins by LC-MS/MS analysis; assay type: ADME; details: probe phenacetin (O-deethylation); how it was run: as §2
# T4 sequence (P05177 whole entry): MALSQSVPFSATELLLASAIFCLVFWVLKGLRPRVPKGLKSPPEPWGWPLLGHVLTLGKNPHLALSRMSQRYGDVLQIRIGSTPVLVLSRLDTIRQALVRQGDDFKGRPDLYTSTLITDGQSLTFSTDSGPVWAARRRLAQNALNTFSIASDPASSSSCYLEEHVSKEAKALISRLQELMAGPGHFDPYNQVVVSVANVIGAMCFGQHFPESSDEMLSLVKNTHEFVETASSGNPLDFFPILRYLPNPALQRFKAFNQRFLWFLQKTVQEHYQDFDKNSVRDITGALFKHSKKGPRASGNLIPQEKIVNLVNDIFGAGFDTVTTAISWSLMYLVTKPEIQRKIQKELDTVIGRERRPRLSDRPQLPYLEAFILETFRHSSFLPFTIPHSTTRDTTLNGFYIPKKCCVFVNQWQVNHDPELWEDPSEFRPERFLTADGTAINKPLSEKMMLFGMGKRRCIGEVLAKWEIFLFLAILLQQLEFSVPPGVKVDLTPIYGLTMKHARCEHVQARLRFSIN
# [9] = Permeability of the compound at 10 uM at pH 7.4 after 5 hrs by PAMPA; assay type: ADME; details: read-out: permeability
# How it was run: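 PAMPA. Effective permeability calculated after 5 h. Values are the mean of four determinations.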
# [10] = Clearance in Sprague-Dawley rat at 1 mg/kg, iv by LC-MS/MS analysis; assay type: ADME, organism-based; details: in vivo; how it was run: as §4
# [11] = Volume of distribution at steady state in Sprague-Dawley rat at 1 mg/kg, iv by LC-MS/MS analysis; assay type: ADME, organism-based; details: in vivo, read-out: Vdss; how it was run: as §4
# [12] = target: Voltage-gated inwardly rectifying potassium channel KCNH2 (Homo sapiens, UniProt Q12809); test: Inhibition of human ERG after 4 hrs by fluorescence polarization assay
# Sequence of Voltage-gated inwardly rectifying potassium channel KCNH2 (Q12809 whole entry): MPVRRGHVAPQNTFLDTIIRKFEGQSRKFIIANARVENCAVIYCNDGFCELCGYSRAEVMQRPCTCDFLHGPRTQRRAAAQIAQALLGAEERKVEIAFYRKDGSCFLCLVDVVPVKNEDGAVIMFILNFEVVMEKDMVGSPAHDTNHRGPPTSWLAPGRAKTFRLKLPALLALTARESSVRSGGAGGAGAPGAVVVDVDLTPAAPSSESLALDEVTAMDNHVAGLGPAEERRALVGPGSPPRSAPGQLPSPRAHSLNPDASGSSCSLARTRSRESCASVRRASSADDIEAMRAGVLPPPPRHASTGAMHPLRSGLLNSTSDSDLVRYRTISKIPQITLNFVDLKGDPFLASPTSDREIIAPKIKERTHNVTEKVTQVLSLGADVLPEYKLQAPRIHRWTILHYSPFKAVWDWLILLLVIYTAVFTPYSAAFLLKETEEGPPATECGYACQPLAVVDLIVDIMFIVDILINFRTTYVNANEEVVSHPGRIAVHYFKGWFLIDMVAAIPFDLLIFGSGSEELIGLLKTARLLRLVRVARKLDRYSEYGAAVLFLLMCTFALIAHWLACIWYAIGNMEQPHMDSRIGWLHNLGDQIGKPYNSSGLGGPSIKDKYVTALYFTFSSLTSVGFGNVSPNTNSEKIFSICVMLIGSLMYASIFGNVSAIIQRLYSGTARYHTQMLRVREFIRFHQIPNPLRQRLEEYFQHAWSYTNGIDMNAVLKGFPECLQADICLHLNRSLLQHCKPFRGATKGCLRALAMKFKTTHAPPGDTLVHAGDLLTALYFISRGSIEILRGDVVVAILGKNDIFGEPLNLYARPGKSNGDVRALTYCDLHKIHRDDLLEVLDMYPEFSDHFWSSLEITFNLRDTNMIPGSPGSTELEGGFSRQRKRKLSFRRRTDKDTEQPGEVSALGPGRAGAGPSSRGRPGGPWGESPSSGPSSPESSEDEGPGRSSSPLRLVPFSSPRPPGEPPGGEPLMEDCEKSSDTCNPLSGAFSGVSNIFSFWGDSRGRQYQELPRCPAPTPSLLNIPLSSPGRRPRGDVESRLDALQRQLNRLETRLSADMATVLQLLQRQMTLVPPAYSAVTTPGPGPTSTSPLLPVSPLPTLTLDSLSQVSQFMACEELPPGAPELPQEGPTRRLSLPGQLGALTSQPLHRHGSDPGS
# How it was run: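 hERG channel binding measured by a fluorescence polarization (Predictor) assay. IC50 obtained by four-parameter non-linear regression.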
# CYP3A4 = CYP3A4 (Homo sapiens, UniProt P08684); test: Inhibition of midazolam 1'-hydroxylase activity of CYP3A4 in human liver microsomes at 10 uM preincubated for 5 mins followed by NADPH addition measured after 15 mins by LC-MS/MS analysis; assay type: ADME; details: probe midazolam (1'-hydroxylation); how it was run: as §2
# Sequence of CYP3A4 (P08684 whole entry): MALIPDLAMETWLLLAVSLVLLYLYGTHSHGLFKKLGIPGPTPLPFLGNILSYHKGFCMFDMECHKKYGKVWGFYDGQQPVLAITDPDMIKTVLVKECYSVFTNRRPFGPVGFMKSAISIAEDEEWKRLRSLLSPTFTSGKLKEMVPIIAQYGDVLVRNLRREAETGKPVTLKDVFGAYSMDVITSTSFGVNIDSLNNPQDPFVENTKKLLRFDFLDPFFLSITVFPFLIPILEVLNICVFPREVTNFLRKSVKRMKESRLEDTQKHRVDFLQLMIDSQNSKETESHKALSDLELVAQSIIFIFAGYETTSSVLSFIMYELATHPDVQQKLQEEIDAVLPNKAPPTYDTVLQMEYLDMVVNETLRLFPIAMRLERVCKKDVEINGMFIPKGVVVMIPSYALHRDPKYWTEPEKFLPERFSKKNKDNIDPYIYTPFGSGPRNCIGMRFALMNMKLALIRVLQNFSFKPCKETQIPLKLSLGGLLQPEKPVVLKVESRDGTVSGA
# [13] = Total AUC in Sprague-Dawley rat at 1 mg/kg, iv by LC-MS/MS analysis; assay type: ADME, organism-based; design: dose 1 mg/kg, route intravenous, time AUCmax; details: in vivo; how it was run: as §4
# [14] = Metabolic stability in dog liver microsomes assessed as parent compound remaining at 1 uM after 30 mins in presence of NADPH by LC-MS/MS analysis; assay type: ADME, Canis lupus familiaris, microsome; details: read-out: Stability; how it was run: as §1
# [15] = Total AUC in Sprague-Dawley rat at 10 mg/kg, po by LC-MS/MS analysis; assay type: ADME, organism-based; design: dose 10 mg/kg, route oral, time AUCmax; details: in vivo; how it was run: as §3
# CYP2C19 = CYP2C19 (Homo sapiens, UniProt P33261); test: Inhibition of S-mephenytoin 4-hydroxylase activity of CYP2C19 in human liver microsomes at 10 uM preincubated for 5 mins followed by NADPH addition measured after 15 mins by LC-MS/MS analysis; assay type: ADME; details: probe S-mephenytoin (4-hydroxylation); how it was run: as §2
# Sequence of CYP2C19 (P33261 whole entry): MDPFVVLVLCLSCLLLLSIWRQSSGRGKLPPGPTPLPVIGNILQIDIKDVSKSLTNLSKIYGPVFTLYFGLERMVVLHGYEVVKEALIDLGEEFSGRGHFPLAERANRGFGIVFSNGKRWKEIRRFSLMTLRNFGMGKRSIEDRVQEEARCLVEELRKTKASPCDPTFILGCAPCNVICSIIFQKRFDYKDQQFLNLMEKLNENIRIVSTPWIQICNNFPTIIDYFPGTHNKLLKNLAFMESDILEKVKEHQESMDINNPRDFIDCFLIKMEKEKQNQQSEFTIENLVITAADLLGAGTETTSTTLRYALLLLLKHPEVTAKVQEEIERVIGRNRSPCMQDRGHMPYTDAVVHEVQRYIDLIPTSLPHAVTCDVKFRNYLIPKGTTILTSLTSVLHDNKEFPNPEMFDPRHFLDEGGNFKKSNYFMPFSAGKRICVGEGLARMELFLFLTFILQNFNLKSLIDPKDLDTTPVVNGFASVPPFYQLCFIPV
# [16] = Oral bioavailability in Sprague-Dawley rat at 10 mg/kg by LC-MS/MS analysis; assay type: ADME, organism-based; details: in vivo; how it was run: as §3
# [17] = Metabolic stability in human liver microsomes assessed as parent compound remaining at 1 uM after 30 mins in presence of NADPH by LC-MS/MS analysis; assay type: ADME, microsome; details: read-out: Stability; how it was run: as §1
SMILES,pEC50 [1],pEC50 [2],pEC50 [3],other results
Cc1cc(SC(Cc2cc(Cl)ccc2Cl)c2ccc(-c3cc(F)c(F)c(F)c3)cc2)ccc1OCC(=O)O (stereo not given),< 5.00,< 5.00,8.02,–
Cc1cc(SC(Cc2cc(C(F)(F)F)ccc2F)c2ccc(-c3cccc(C(F)(F)F)c3)cc2)ccc1OCC(=O)O (stereo not given),< 5.00,< 5.00,8.24,–
Cc1cc(SC(Cc2cc(Cl)ccc2F)c2ccc(-c3cc(F)c(F)c(F)c3)cc2)ccc1OCC(=O)O (stereo not given),< 5.00,< 5.00,8.16,–
Cc1cc(SC(Cc2cc(Cl)ccc2F)c2ccc(-c3ccc(F)cc3)cc2)ccc1OCC(=O)O (stereo not given),< 5.00,< 5.00,7.60,–
Cc1cc(SC(Cc2cc(F)c(F)c(F)c2)c2ccc(-c3cccc(C(F)(F)F)c3)cc2)ccc1OCC(=O)O (stereo not given),< 5.00,< 5.00,7.92,–

# Continued, in another order:
pEC50 [1],pEC50 [2],pEC50 [3],SMILES,other results
< 5.00,< 5.00,8.40,Cc1cc(SC(Cc2cc(F)ccc2F)c2ccc(-c3ccc(F)cc3)cc2)ccc1OCC(=O)O (stereo not given),–
< 5.00,< 5.00,7.42,Cc1cc(SC(Cc2cc(C(F)(F)F)ccc2F)c2ccc(-c3ccc(F)cc3)cc2)ccc1OCC(=O)O (stereo not given),–
< 5.00,< 5.00,7.19,Cc1cc(SC(Cc2cc(F)c(F)c(F)c2)c2ccc(-c3ccc(F)cc3)cc2)ccc1OCC(=O)O (stereo not given),–
< 5.00,< 5.00,8.15,Cc1cc(SC(Cc2ccccc2)c2ccc(-c3ccc(F)cc3)cc2)ccc1OCC(=O)O (stereo not given),–
< 5.00,< 5.00,–,Cc1cc(SC(Cc2ccccc2)c2ccc(-c3ccc(C(F)(F)F)cc3)nc2)ccc1OCC(=O)O (stereo not given),–
< 5.00,< 5.00,–,Cc1cc(SC(Cc2ccccc2)c2ccc(-c3ccc(C(F)(F)F)cc3)cc2)ccc1OCC(=O)O (stereo not given),"remaining at 0.5 h, 1 µM [4]: > 100%; inhibition at 0.25 h, 10 µM (CYP2C9): 35.5%; inhibition at 0.25 h, 10 µM (CYP2D6): 0%; Tmax [5]: 4.5 h; Cmax [6]: 2320 ng/mL; remaining at 0.5 h, 1 µM [7]: > 100%; half-life [8]: 3.6 h; inhibition at 0.25 h, 10 µM (CYP1A2): 1.5%; Papp at 5 h, 10 µM [9]: 9.54 ×10⁻⁶ cm/s; clearance [10]: 4 mL/min/kg; Vd [11]: 1 L/kg; pIC50 [12]: < 5.00; inhibition at 0.25 h, 10 µM (CYP3A4): 7.3%; AUC [13]: 3830 ng·h/mL; remaining at 0.5 h, 1 µM [14]: > 100%; AUC [15]: 12500 ng·h/mL; inhibition at 0.25 h, 10 µM (CYP2C19): 4.3%; bioavailability [16]: 32.6%; remaining at 0.5 h, 1 µM [17]: 99.8%"
